Assay [1] concerns Mycobacterium tuberculosis. The experiment in a line: Antimycobacterial activity against Mycobacterium tuberculosis H37Rv incubated for 12 to 28 days by agar dilution method. The class given is functional. The essentials: (§1)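 Conventional Lowenstein-Jensen agar dilution. Compound stock dilutions in DMSO (200 to 1.56 µg/mL) were added to liquid L.J. medium, which was then sterilized by inspissation. Culture was harvested in 0.85% saline. Tubes were kept 24 h at 37 °C, streaked with 5 x 10⁴ bacilli per tube, and incubated at 37 °C. Growth was read at days 12, 22 and 28 against drug-free controls. MIC was the lowest concentration giving no colonies or fewer than 20 (≥99% inhibition), converted from µg/mL to µM.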

Assay [2] relates to Mycobacterium tuberculosis. Put plainly: Antimycobacterial activity against Mycobacterium tuberculosis MDR-TB incubated for 12 to 28 days by agar dilution method. The assay is classed as functional. The method, boiled down:
as §1

Another assay relates to Vero. The experiment in a line: Cytotoxicity against African green monkey Vero cells assessed as reduction in cell viability incubated for 72 hrs by MTT assay. The class given is cell-based. The following applies: Chlorocebus sabaeus. The method, boiled down:
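Vero cells were grown in DMEM with 2 mM Na₂CO₃ and 10% FBS at 37 °C under 5% CO₂ until confluent, then diluted in PBS. Compounds came from DMSO stocks diluted in medium, with 1% DMSO final. Exposure was 72 h at 37 °C. Monolayers were washed with warm HBSS, then MTS-PMS was added for 3 h and absorbance read at 490 nm.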
In general terms: Tetrazolium dyes change colour on reduction, which living cells bring about.

For assay [3], the system named is Mycobacterium tuberculosis. Put plainly: Antimycobacterial activity against Mycobacterium tuberculosis H37Rv ATCC 27294 by microplate alamar blue assay. The assay is classed as functional. For orientation: Resazurin is reduced to fluorescent resorufin, in cell work by metabolically active cells.

Converted amounts (≈) assume the structure as drawn.

As a reminder, the MIC90 is an inhibitory concentration at the 90% level, which refers to growth in some studies and to a panel of isolates in others. Regarding `CCC(=O)Nc1nnc(-c2ccc([N+](=O)[O-])cc2)s1`, the MIC90 in assay [1] was 89 µM (≈ 24.8 µg/mL); in assay [2], above 200 µM.

As to `O=C(CCl)Nc1nnc(-c2ccc([N+](=O)[O-])cc2)s1`, the figures for the MIC90 in assay [1] and in assay [2] were 168 µM (≈ 50.2 µg/mL) and above 200 µM, respectively.

In general, IC50 refers to the midpoint of a concentration-inhibition curve. `O=C(Nc1nnc(-c2cccc([N+](=O)[O-])c2)s1)c1ccc([N+](=O)[O-])cc1`: the MIC90 in assay [1] was determined as 33 µM (≈ 12.3 µg/mL); in assay [2], 134 µM (≈ 49.8 µg/mL). The IC50 with Vero was determined as 268 µM.

Turning to `CCCC(=O)Nc1nnc(-c2ccncc2)s1`, the MIC90 is 201 µM (≈ 49.9 µg/mL) in assay [1] and above 200 µM in assay [2].

For `O=C(Nc1nnc(-c2ccc([N+](=O)[O-])cc2)s1)c1ccccc1`, the results for the MIC90 in assay [1] and in assay [2] were 38 µM (≈ 12.4 µg/mL) and 306 µM (≈ 99.9 µg/mL), respectively.

In the case of `O=C(Nc1nnc(-c2ccc([N+](=O)[O-])cc2)s1)c1ccco1`, the MIC90 in assay [1] and in assay [2] was 9.87 µM (≈ 3.12 µg/mL) each time. For the same compound, the IC50 in the assay with Vero turned out to be 306 µM.

With `CC(C)(C)C(=O)Nc1nnc(-c2ccc([N+](=O)[O-])cc2)s1`, the MIC90 in assay [1] was 204 µM (≈ 62.5 µg/mL); in assay [2], above 200 µM.

As to `CCCCC(=O)Nc1nnc(-c2ccc([N+](=O)[O-])cc2)s1`, the MIC90 in assay [1] turned out to be 40 µM (≈ 12.3 µg/mL); in assay [2], 163 µM (≈ 49.9 µg/mL). The IC50 in the assay with Vero came out at 278 µM.

On to `CCCC(=O)Nc1nnc(-c2cccc([N+](=O)[O-])c2)s1`, for which the MIC90 in assay [1] is 42 µM (≈ 12.3 µg/mL); in assay [2], above 200 µM.

Turning to `O=C(Nc1nnc(-c2ccncc2)s1)C(Cl)(Cl)Cl`, the MIC90 in assay [1] and in assay [2] was above 200 µM in each case.

As for `O=C(CCl)Nc1nnc(-c2cccc([N+](=O)[O-])c2)s1`, the MIC90 in assay [1] was 21 µM (≈ 6.27 µg/mL); in assay [2], above 200 µM.

On to `O=C(Nc1nnc(-c2ccncc2)s1)c1cccs1`, for which the MIC90 in assay [1] is 21 µM (≈ 6.06 µg/mL); in assay [2] it was above 200 µM.

Take `O=C(Cl)CCCCC(=O)Nc1nnc(-c2ccncc2)s1`: the MIC90 in assay [1] is 192 µM (≈ 62.4 µg/mL); in assay [2], above 200 µM.

As to `CC(Cl)CC(=O)Nc1nnc(-c2ccncc2)s1` (stereo not drawn), the MIC90 in assay [1] and in assay [2] was above 200 µM each time.

On to `O=C(CCCCl)Nc1nnc(-c2ccc([N+](=O)[O-])cc2)s1`, for which the MIC90 in assay [1] is 153 µM (≈ 50 µg/mL); in assay [2], above 200 µM.

Consider `O=C(Nc1nnc(-c2ccc([N+](=O)[O-])cc2)s1)c1ccc([N+](=O)[O-])cc1`, for which the MIC90 in assay [1] was 16.8 µM (≈ 6.25 µg/mL); in assay [2] it was 67 µM (≈ 24.9 µg/mL). Further, the IC50 with Vero turned out to be 290 µM.

Take `CCCCC(=O)Nc1nnc(-c2cccc([N+](=O)[O-])c2)s1`: the MIC90 in assay [1] came out at 40 µM (≈ 12.3 µg/mL); in assay [2], 163 µM (≈ 49.9 µg/mL). Besides, the IC50 in the assay with Vero was 289 µM.

Take `O=C(CCl)Nc1nnc(-c2ccncc2)s1`: the MIC90 is 196 µM (≈ 49.9 µg/mL) in assay [1] and above 200 µM in assay [2].

In assay [3], `O=C(CSc1nnc(-c2ccc([N+](=O)[O-])o2)s1)Oc1ccccc1` had an MIC90 of 0.78 µg/mL (≈ 2.15 µM).

In the case of `O=C(CCCCl)Nc1nnc(-c2cccc([N+](=O)[O-])c2)s1`, the figures for the MIC90 in assay [1] and in assay [2] were 153 µM (≈ 50 µg/mL) and above 200 µM, respectively.

For `CC(Cl)CC(=O)Nc1nnc(-c2cccc([N+](=O)[O-])c2)s1` (stereo not drawn), the MIC90 in assay [1] and in assay [2] was above 200 µM throughout.

For the compound `O=C(Nc1nnc(-c2ccc([N+](=O)[O-])cc2)s1)c1cccs1`, the MIC90 in assay [1] and in assay [2] was above 200 µM in each case.

Take `Cc1ccc(C(=O)Nc2nnc(-c3ccc([N+](=O)[O-])cc3)s2)cc1`: the MIC90 was 18.4 µM (≈ 6.26 µg/mL) in assay [1] and 147 µM (≈ 50 µg/mL) in assay [2]. Further, in the assay on Vero, the IC50 worked out at 310 µM.

Take `O=[N+]([O-])c1ccc(CSc2nnc(-c3ccc([N+](=O)[O-])o3)s2)cc1`: in assay [3], the MIC90 came to 3.13 µg/mL (≈ 8.59 µM).

As for `O=C(Nc1nnc(-c2cccc([N+](=O)[O-])c2)s1)c1cccs1`, the MIC90 was 301 µM (≈ 100 µg/mL) in assay [1] and above 200 µM in assay [2].

For `O=C(Cl)CCCCC(=O)Nc1nnc(-c2ccc([N+](=O)[O-])cc2)s1`, the MIC90 in assay [1] was 135 µM (≈ 49.8 µg/mL); in assay [2], 271 µM (≈ 99.9 µg/mL).

Consider `CCCC(=O)Nc1nnc(-c2ccc([N+](=O)[O-])cc2)s1`, for which the MIC90 in assay [1] is 42 µM (≈ 12.3 µg/mL); in assay [2], 171 µM (≈ 50 µg/mL). Further, the IC50 in the assay with Vero was determined as 301 µM.

`COc1ccc(C(=O)Nc2nnc(-c3ccc([N+](=O)[O-])cc3)s2)cc1`: the MIC90 was found to be 35 µM (≈ 12.5 µg/mL) in assay [1] and 140 µM (≈ 49.9 µg/mL) in assay [2]. The IC50 in the assay with Vero came out at 278 µM.

For the compound `COc1ccc(C(=O)Nc2nnc(-c3cccc([N+](=O)[O-])c3)s2)cc1`, the results for the MIC90 in assay [1] and in assay [2] were 35 µM (≈ 12.5 µg/mL) and 280 µM (≈ 99.8 µg/mL), respectively.

Regarding `CC(C)(C)C(=O)Nc1nnc(-c2cccc([N+](=O)[O-])c2)s1`, the MIC90 in assay [1] was 204 µM (≈ 62.5 µg/mL); in assay [2], above 200 µM.

`CCC(=O)Nc1nnc(-c2cccc([N+](=O)[O-])c2)s1`: the MIC90 in assay [1] is 89 µM (≈ 24.8 µg/mL); in assay [2], above 200 µM.

For `O=C(Nc1nnc(-c2ccc([N+](=O)[O-])cc2)s1)C(Cl)(Cl)Cl`, the MIC90 in assay [1] is 273 µM (≈ 100 µg/mL); in assay [2], above 200 µM.

Take `O=C(Cl)CCCCC(=O)Nc1nnc(-c2cccc([N+](=O)[O-])c2)s1`: the results for the MIC90 in assay [1] and in assay [2] were 135 µM (≈ 49.8 µg/mL) and above 200 µM, respectively.

Turning to `C/C=C/C(CCC)N(C(=O)c1ccccc1)c1nnc(-c2ccc([N+](=O)[O-])cc2)s1` (stereo not drawn), the MIC90 in assay [1] was 117 µM (≈ 49.4 µg/mL); in assay [2], above 200 µM.

With `O=C(Nc1nnc(-c2cccc([N+](=O)[O-])c2)s1)c1ccccc1`, the MIC90 in assay [1] was 38 µM (≈ 12.4 µg/mL); in assay [2], above 200 µM.

For `O=C(Nc1nnc(-c2cccc([N+](=O)[O-])c2)s1)c1ccco1`, the MIC90 in assay [1] stood at 19 µM (≈ 6.01 µg/mL); in assay [2] it was 39 µM (≈ 12.3 µg/mL). Moreover, the IC50 in the assay with Vero came to 312 µM.

As to `CC(C)(C)C(=O)Nc1nnc(-c2ccncc2)s1`, the MIC90 is 238 µM (≈ 62.4 µg/mL) in assay [1] and above 200 µM in assay [2].

As to `O=C(CCCCl)Nc1nnc(-c2ccncc2)s1`, the MIC90 in assay [1] is 221 µM (≈ 62.5 µg/mL); in assay [2], above 200 µM.

As to `O=C(Nc1nnc(-c2ccncc2)s1)c1ccc([N+](=O)[O-])cc1`, the MIC90 is 9.93 µM (≈ 3.25 µg/mL) in assay [1] and 76 µM (≈ 24.9 µg/mL) in assay [2]. Moreover, the IC50 in the assay on Vero was 369 µM.

Turning to `CCCCC(=O)Nc1nnc(-c2ccncc2)s1`, the results for the MIC90 in assay [1] and in assay [2] were 95 µM (≈ 24.9 µg/mL) and 381 µM (≈ 100 µg/mL), respectively.

On to `NNC(=O)c1ccncc1` [ISONIAZID], for which the MIC90 in assay [1] is 3.64 µM (≈ 0.499 µg/mL); in assay [2], above 200 µM.

Regarding `CO[C@H]1/C=C/O[C@@]2(C)Oc3c(C)c(O)c4c(O)c(c(/C=N/N5CCN(C)CC5)c(O)c4c3C2=O)NC(=O)/C(C)=C\C=C\[C@H](C)[C@H](O)[C@@H](C)[C@@H](O)[C@@H](C)[C@H](OC(C)=O)[C@@H]1C` [RIFAMPIN], the MIC90 in assay [1] was 0.152 µM (≈ 0.125 µg/mL); in assay [2], 128 µM (≈ 105 µg/mL).

Consider `CN[C@@H]1C[C@H]2O[C@@](C)([C@@H]1OC)n1c3ccccc3c3c4c(c5c6ccccc6n2c5c31)C(=O)NC4` [STAUROSPORINE], for which the IC50 in the assay with Vero came to 0.028 µM.
